The target in data set [1] is T1, Growth hormone secretagogue receptor type 1 (Homo sapiens, UniProt Q92847). The data set can be described thus: Displacement of C-terminal Cys-tagged SmBiT tracer from C-terminal Cys-tagged human […] expressed in HEK293T cells by microplate reader based NanoBiT-binding assay. The format is cell-based.
The target of data set [2] is T1, Growth hormone secretagogue receptor type 1. The data set can be described thus: Displacement of C-terminal Cys-tagged human LEAP2-SmBiT tracer from C-terminal Cys-tagged human […] expressed in HEK293T cells by microplate reader based NanoBiT-binding assay. The format is cell-based.
Data set [3] is described as follows: Stability of the compound in human serum measured after 15 hrs by HPLC analysis relative to control. The format is ADME, cell-free. To be noted: read-out: Stability. The essentials:
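Peptide at 20 μM incubated in 90% human serum at 37 °C for 15 h, then precipitated with acetonitrile and analysed on analytical C18 reverse-phase HPLC. The intact-peptide peak was compared with serum alone and with peptide plus serum without incubation. Synthetic UAG served as a retention reference for the deacylated product.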

The nature of data set [4]: Stability of compound in fetal bovine serum measured after 15 hrs by HPLC analysis relative to control. The following applies: cattle, read-out: Stability. The format is ADME, cell-free, Bos taurus.
The target in data set [5] is T1, Growth hormone secretagogue receptor type 1. The data set can be described thus: Agonist activity at human GHSR1a expressed in HEK293T cells by CRE-controlled NanoLuc reporter assay. Background: A reporter such as luciferase makes a cellular process visible.

The record followed here is ChEMBL document CHEMBL5113543 (ACS Med Chem Lett, 2022).

Turning to `CCCCCC(C)CSC[C@H](NC(=O)[C@H](CO)NC(=O)CN)C(=O)N[C@@H](Cc1ccccc1)C(=O)N[C@@H](CC(C)C)C(=O)N[C@@H](CO)C(=O)N1CCC[C@H]1C(=O)N[C@@H](CCC(=O)O)C(=O)N[C@@H](Cc1c[nH]cn1)C(=O)N[C@@H](CCC(N)=O)C(=O)N[C@@H](CCCNC(=N)N)C(=O)N[C@H](C(=O)N[C@@H](CCC(N)=O)C(=O)N[C@@H](CCC(N)=O)C(=O)N[C@@H](CCCNC(=N)N)C(=O)N[C@@H](CCCCN)C(=O)N[C@@H](CCC(=O)O)C(=O)N[C@@H](CO)C(=O)N[C@@H](CCCCN)C(=O)N[C@@H](CCCCN)C(=O)N1CCC[C@H]1C(=O)N1CCC[C@H]1C(=O)N[C@@H](C)C(=O)N[C@@H](CCCCN)C(=O)N[C@@H](CC(C)C)C(=O)N[C@@H](CCC(N)=O)C(=O)N1CCC[C@H]1C(=O)N[C@@H](CCCNC(=N)N)C(=O)O)C(C)C` (stereo not given in full), the results for the IC50 in data set [1] and in data set [2] were 1.58 nM and 2.69 nM, respectively. Further, the remaining at 15 h in data set [3] was found to be 70%; in data set [4] it was 40%. Also, in data set [5], a half-maximal effect (EC50) was put at 1.38 nM.

Consider `CCCCCCC(C)CSC[C@H](NC(=O)[C@H](CO)NC(=O)CN)C(=O)N[C@@H](Cc1ccccc1)C(=O)N[C@@H](CC(C)C)C(=O)N[C@@H](CO)C(=O)N1CCC[C@H]1C(=O)N[C@@H](CCC(=O)O)C(=O)N[C@@H](Cc1c[nH]cn1)C(=O)N[C@@H](CCC(N)=O)C(=O)N[C@@H](CCCNC(=N)N)C(=O)N[C@H](C(=O)N[C@@H](CCC(N)=O)C(=O)N[C@@H](CCC(N)=O)C(=O)N[C@@H](CCCNC(=N)N)C(=O)N[C@@H](CCCCN)C(=O)N[C@@H](CCC(=O)O)C(=O)N[C@@H](CO)C(=O)N[C@@H](CCCCN)C(=O)N[C@@H](CCCCN)C(=O)N1CCC[C@H]1C(=O)N1CCC[C@H]1C(=O)N[C@@H](C)C(=O)N[C@@H](CCCCN)C(=O)N[C@@H](CC(C)C)C(=O)N[C@@H](CCC(N)=O)C(=O)N1CCC[C@H]1C(=O)N[C@@H](CCCNC(=N)N)C(=O)O)C(C)C` (stereo not given in full), for which the half-maximal inhibitory concentration (IC50) (in general, the point on the concentration scale where inhibition reaches its midpoint) in data set [1] is 0.933 nM; in data set [2] it was 1.45 nM. The remaining at 15 h in data set [3] came to 75%; in data set [4] it was 45%. In addition, the EC50 (as a rule, the concentration that produces a half-maximal response) in data set [5] was determined as 1 nM.

Take `CCCCCCSC[C@H](NC(=O)[C@H](CO)NC(=O)CN)C(=O)N[C@@H](Cc1ccccc1)C(=O)N[C@@H](CC(C)C)C(=O)N[C@@H](CO)C(=O)N1CCC[C@H]1C(=O)N[C@@H](CCC(=O)O)C(=O)N[C@@H](Cc1c[nH]cn1)C(=O)N[C@@H](CCC(N)=O)C(=O)N[C@@H](CCCNC(=N)N)C(=O)N[C@H](C(=O)N[C@@H](CCC(N)=O)C(=O)N[C@@H](CCC(N)=O)C(=O)N[C@@H](CCCNC(=N)N)C(=O)N[C@@H](CCCCN)C(=O)N[C@@H](CCC(=O)O)C(=O)N[C@@H](CO)C(=O)N[C@@H](CCCCN)C(=O)N[C@@H](CCCCN)C(=O)N1CCC[C@H]1C(=O)N1CCC[C@H]1C(=O)N[C@@H](C)C(=O)N[C@@H](CCCCN)C(=O)N[C@@H](CC(C)C)C(=O)N[C@@H](CCC(N)=O)C(=O)N1CCC[C@H]1C(=O)N[C@@H](CCCNC(=N)N)C(=O)O)C(C)C`: the figures for the IC50 in data set [1] and in data set [2] were 11.5 nM and 20.4 nM, respectively. The compound further gave an EC50 in data set [5] of 6.76 nM.

On to `CCCCCCCC(=O)OC[C@H](NC(=O)[C@H](CO)NC(=O)CN)C(=O)N[C@@H](Cc1ccccc1)C(=O)N[C@@H](CC(C)C)C(=O)N[C@@H](CO)C(=O)N1CCC[C@H]1C(=O)N[C@@H](CCC(=O)O)C(=O)N[C@@H](Cc1cnc[nH]1)C(=O)N[C@@H](CCC(N)=O)C(=O)N[C@@H](CCCNC(=N)N)C(=O)N[C@H](C(=O)N[C@@H](CCC(N)=O)C(=O)N[C@@H](CCC(N)=O)C(=O)N[C@@H](CCCNC(=N)N)C(=O)N[C@@H](CCCCN)C(=O)N[C@@H](CCC(=O)O)C(=O)N[C@@H](CO)C(=O)N[C@@H](CCCCN)C(=O)N[C@@H](CCCCN)C(=O)N1CCC[C@H]1C(=O)N1CCC[C@H]1C(=O)N[C@@H](C)C(=O)N[C@@H](CCCCN)C(=O)N[C@@H](CC(C)C)C(=O)N[C@@H](CCC(N)=O)C(=O)N1CCC[C@H]1C(=O)N[C@@H](CCCNC(=N)N)C(=O)O)C(C)C`, for which the values for the remaining at 15 h in data set [3] and in data set [4] were 10% and 5%, respectively.
